Source: ChEMBL document CHEMBL5143675, “Attenuating the Streptococcus pneumoniae Competence Regulon Using Urea-Bridged Cyclic Dominant-Negative Competence-Stimulating Peptide Analogs” (J Med Chem, 2022)
Activity calls are given as the source filed them. The rule behind the calls is not given here. *1 amine or outer side, *2 acyl side, *3 side chain or, on linkers, in order; H or OH if unused. Where a SMILES comes first, the peptide text is derived from it. Bridges are numbered along the chain shown (N, C = ends). [ ]: non-standard residue; d: D form. Dab = NCC[C@H](N)C(=O)O; CO = O=C([*:1])[*:2]

Legend:
[1] = Toxicity in CD-1 mouse assessed as appearance of lesions in liver at 4 mg/kg, ip administered daily for 6 days by H and E staining based assay; assay type: organism-based; conditions: in vivo, 144 h, time 6 day
[2] = Toxicity in Streptococcus pneumoniae D39 infected CD-1 mouse model assessed as mortality at 4 mg/kg,iv measured after 120 hrs post infection; assay type: organism-based; conditions: in vivo
Method in brief: (§1)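 Seven-week-old CD-1 mice, male and female, n=15 per cohort, isoflurane-anaesthetized, infected intranasally with D39 (4.5×10^6 CFU) or TIGR4 (1.07×10^6 CFU). Treated retro-orbitally i.v. with 4 mg/kg or PBS vehicle at 2 and 24 hpi; mortality monitored for 120 hpi.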

[3] = Toxicity in CD-1 mouse assessed as increase in body weight at 4 mg/kg, ip administered daily for 6 days; assay type: organism-based; conditions: in vivo, 144 h, time 6 day
[4] = tested on: Streptococcus pneumoniae; assay: Antagonist activity against CSP1-mediated pneumolysin release in Streptococcus pneumoniae D39 assessed as inhibition of autolytic release of pneumolysin at 46 to 368 nM in presence of CSP1 by Western blot analysis; conditions: filed as antagonist, dose 46-368 nM
[5] = Toxicity in CD-1 mouse assessed as appearance of lesions in spleen at 4 mg/kg, ip administered daily for 6 days by H and E staining based assay; assay type: organism-based; conditions: in vivo, 144 h, time 6 day
[6] = Toxicity in CD-1 mouse assessed as appearance of lesions in lung at 4 mg/kg, ip administered daily for 6 days by H and E staining based assay; assay type: organism-based; conditions: in vivo, 144 h, time 6 day
[7] = Toxicity in CD-1 mouse assessed as appearance of lesions in kidney at 4 mg/kg, ip administered daily for 6 days by H and E staining based assay; assay type: organism-based; conditions: in vivo, 144 h, time 6 day
[8] = tested on: Streptococcus pneumoniae; assay: Antibacterial activity against erythromycin-resistant Streptococcus pneumoniae D39 infected in CD-1 mouse assessed as reduction in bacterial burden in mouse lung at 4 mg/kg,iv measured after 48 hrs post infection; assay type: functional, organism-based
Method in brief: (§2)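 Seven-week-old CD-1 mice, male and female, n=10 per cohort, inoculated intranasally with a 1:1 mix of D39-rplL-ErmR and TIGR4-rplL-KanR (2.5×10^6 CFU each). Treated retro-orbitally i.v. with 4 mg/kg or PBS vehicle at 2 and 24 hpi; euthanized at 48 hpi. Lung and spleen homogenates were plated on THY with erythromycin (250 ng/mL) for D39 or […] for TIGR4.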

[9] = Toxicity in Streptococcus pneumoniae TIGR4 infected CD-1 mouse model assessed as mortality at 4 mg/kg,iv measured after 72 hrs post; assay type: organism-based; conditions: in vivo; method in brief: as §1
[10] = tested on: Erythrocyte; assay: Hemolytic activity against sheep RBC assessed as hemolysis using compound treated Streptococcus pneumoniae D39 cultured PLY supernatant at 46 to 368 nM incubated for 30 mins; assay type: toxicity, cell-based, Ovis aries; conditions: 0.5 h, 0.368 µM, dose 46-368 nM
Method in brief: (§3)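 Supernatants: centrifuged, 0.22 μm filtered, concentrated 50x, serially two-fold diluted, 10 mM DTT for 15 min at room temperature. Then mixed with 2% sheep RBC for 30 min at 37 °C; A541 of cleared supernatant read. HU = highest dilution giving 50% lysis. Triplicate.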

[11] = tested on: Streptococcus pneumoniae; assay: Antibacterial activity against erythromycin-resistant Streptococcus pneumoniae D39 infected in CD-1 mouse assessed as reduction in bacterial burden in mouse spleen at 4 mg/kg,iv measured after 48 hrs post infection; assay type: functional, organism-based; method in brief: as §2
[12] = Toxicity in CD-1 mouse assessed as appearance of lesions in heart at 4 mg/kg, ip administered daily for 6 days by H and E staining based assay; assay type: organism-based; conditions: in vivo, 144 h, time 6 day
[13] = tested on: Erythrocyte; assay: Hemolytic activity against sheep RBC assessed as hemolysis using compound treated Streptococcus pneumoniae TIGR4 cultured PLY supernatant at 46 to 368 nM incubated for 30 mins; assay type: toxicity, cell-based, Ovis aries; conditions: 0.5 h, 0.368 µM, dose 46-368 nM; method in brief: as §3

For `CC[C@H](C)[C@H](NC(=O)[C@H](Cc1ccccc1)NC(=O)[C@@H]1CCNC(=O)NCC[C@H](NC(=O)[C@H](CO)NC(=O)[C@H](CC(C)C)NC(=O)[C@H](CCCNC(=N)N)NC(=O)[C@H](CCSC)NC(=O)[C@H](C)N)C(=O)N[C@@H](Cc2ccccc2)C(=O)N[C@@H](Cc2ccccc2)C(=O)N[C@@H](CCCNC(=N)N)C(=O)N1)C(=O)N[C@@H](CC(C)C)C(=O)N[C@@H](CCC(N)=O)C(=O)N[C@@H](CCCNC(=N)N)C(=O)N[C@@H](CCCCN)C(=O)N[C@@H](CCCCN)C(=O)O` (H-AMRLS[Dab]FFR[Dab]FILQRKK-OH; linker 6-10 via CO), the Activity [1] was “Non-Toxic”, the Activity [2] was “Non-Toxic” and the Activity [3] was “Non-Toxic”. For the same compound, the Activity [4] was “Active”, the Activity [5] was “Non-Toxic” and the Activity [6] was “Non-Toxic”. For the same compound, the Activity [7] was “Non-Toxic”, the Activity [8] was “Active” and the mortality at 72 h [9] was 50%. For the same compound, the Activity [10] was “Non-Toxic”, the Activity [11] was “Active” and the Activity [12] was “Non-Toxic”. The Activity [13] was “Toxic”.
